Activity calls are given as the source filed them.
Key:
Type in all cases: functional, organism-based
LOX IMVI = assay: Antitumor activity against human LOXIMVI cells implanted intraperitoneally in mouse assessed as inhibition of tumor cell growth at 1.6 to 2.4 mg/kg, ip administered on day 1 to 4 measured on day 5 by hollow fiber assay
Procedure, shortened: (§1)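 Human tumour cell lines from a standard 12-line panel encapsulated in polyvinylidene fluoride hollow fibres (500,000 Da exclusion), implanted intraperitoneally or subcutaneously in mice; drug given IP at 2.4 and 1.6 mg/kg/dose on days 1–4; fibres retrieved and viable cell mass determined day 5; T/C versus vehicle-only injected controls.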

Homo sapiens = assay: Antitumor activity against human […] cells implanted intraperitoneally in mouse assessed as inhibition of tumor cell growth at 1.6 to 2.4 mg/kg, ip administered on day 1 to 4 measured on day 5 by hollow fiber assay; procedure, shortened: as §1
MDA-MB-231 = assay: Antitumor activity against human MDA-MB-231 cells implanted intraperitoneally in mouse assessed as inhibition of tumor cell growth at 1.6 to 2.4 mg/kg, ip administered on day 1 to 4 measured on day 5 by hollow fiber assay; procedure, shortened: as §1
U-251 = assay: Antitumor activity against human U251 cells implanted intraperitoneally in mouse assessed as inhibition of tumor cell growth at 1.6 to 2.4 mg/kg, ip administered on day 1 to 4 measured on day 5 by hollow fiber assay; procedure, shortened: as §1
NCI-H522 = assay: Antitumor activity against human NCI-H522 cells implanted intraperitoneally in mouse assessed as inhibition of tumor cell growth at 1.6 to 2.4 mg/kg, ip administered on day 1 to 4 measured on day 5 by hollow fiber assay; procedure, shortened: as §1
OVCAR-5 = assay: Antitumor activity against human OVCAR5 cells implanted intraperitoneally in mouse assessed as inhibition of tumor cell growth at 1.6 to 2.4 mg/kg, ip administered on day 1 to 4 measured on day 5 by hollow fiber assay; procedure, shortened: as §1
NCI-H23 = assay: Antitumor activity against human NCI-H23 cells implanted intraperitoneally in mouse assessed as inhibition of tumor cell growth at 1.6 to 2.4 mg/kg, ip administered on day 1 to 4 measured on day 5 by hollow fiber assay; procedure, shortened: as §1
SF-295 = assay: Antitumor activity against human SF295 cells implanted intraperitoneally in mouse assessed as inhibition of tumor cell growth at 1.6 to 2.4 mg/kg, ip administered on day 1 to 4 measured on day 5 by hollow fiber assay; procedure, shortened: as §1
COLO 205 = assay: Antitumor activity against human COLO205 cells implanted intraperitoneally in mouse assessed as inhibition of tumor cell growth at 1.6 to 2.4 mg/kg, ip administered on day 1 to 4 measured on day 5 by hollow fiber assay; procedure, shortened: as §1
SW-620 = assay: Antitumor activity against human SW620 cells implanted intraperitoneally in mouse assessed as inhibition of tumor cell growth at 1.6 to 2.4 mg/kg, ip administered on day 1 to 4 measured on day 5 by hollow fiber assay; procedure, shortened: as §1
UACC-62 = assay: Antitumor activity against human UACC62 cells implanted intraperitoneally in mouse assessed as inhibition of tumor cell growth at 1.6 to 2.4 mg/kg, ip administered on day 1 to 4 measured on day 5 by hollow fiber assay; procedure, shortened: as §1
MDA-MB-435 = assay: Antitumor activity against human MDA-MB-435 cells implanted intraperitoneally in mouse assessed as inhibition of tumor cell growth at 1.6 to 2.4 mg/kg, ip administered on day 1 to 4 measured on day 5 by hollow fiber assay; procedure, shortened: as §1

Measured: TGI

C/C=C1\NC(=O)[C@H]2CSSCC/C=C/[C@H](CC(=O)N[C@H](C(C)C)C(=O)N2)OC(=O)[C@H](C(C)C)NC1=O
active: LOX IMVI | Homo sapiens | MDA-MB-231 | U-251 | NCI-H522 | OVCAR-5 | NCI-H23 | SF-295 | COLO 205 | SW-620 | UACC-62 | MDA-MB-435

Source: ChEMBL document CHEMBL1833805, “Histone deacetylase inhibitors from Burkholderia thailandensis” (2011)
